{"source": "ChEMBL document CHEMBL2331340", "about": "“Novel antitumor indolizino[6,7-b]indoles with multiple modes of action: DNA cross-linking and topoisomerase I and II inhibition” (J Med Chem, 2013)", "key": {"MES-SA": {"tested_on": "MES-SA", "experiment": "Resistance factor, ratio of IC50 for human MES-SA/Dx5 cells to IC50 for human MES-SA cells", "type": "functional"}, "A549 [1]": {"tested_on": "A549", "experiment": "Antitumor activity against human A549 cells xenografted in nude mouse assessed as tumor growth inhibition at 25 mg/kg, iv qd administered 4 days measured on day 20 relative to vehicle-treated control", "type": "functional", "conditions": "read-out: TGI"}, "A549 [2]": {"tested_on": "A549", "experiment": "Cytotoxicity against human A549 cells after 72 hrs by Alamar blue assay", "type": "functional, cell-based", "conditions": "A549, 72 h", "outline": "(§1)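 Cells exposed to compound for 72 h, then Alamar blue added with a further 10−12 h at 37 °C and a spectrophotometric read. IC50 from six or seven concentrations by median-effect analysis; mean ± STDEV, n = 3. CL141T is a line derived from a patient lung tumor passaged as a SCID mouse xenograft.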"}, "NCI-H460 [3]": {"tested_on": "NCI-H460", "experiment": "Induction of apoptosis in human H460 cells assessed as increase in apoptotic cells at IC50 after 24 hrs by annexin V-FITC/propidium iodide staining-based FACS flow cytometric analysis (reference value: 4.1%)", "type": "functional"}, "PC-3": {"tested_on": "PC-3", "experiment": "Cytotoxicity against human PC3 cells after 72 hrs by Alamar blue assay", "type": "functional, cell-based", "conditions": "PC-3, 72 h", "outline": "as §1"}, "[4]": {"experiment": "Cell cycle arrest in human CL141T cells assessed as accumulation at S phase at 1 x IC50 to 2 x IC50 after 24 hrs by propidium iodide staining-based FACS flow cytometric analysis", "type": "functional", "outline": "(§2)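 CL141T cells treated at 0.5-, 1- and 2-fold IC50 for 24, 48 and 72 h. Cells fixed in ice-cold 70% EtOH, then stained with 4 μg/mL propidium iodide in PBS with 1% Triton X-100 and 0.1 mg/mL RNase A. Phase distribution from flow cytometry DNA histograms; sub-G1 fraction scored as well.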"}, "[5]": {"experiment": "Cell cycle arrest in human CL141T cells assessed as accumulation at sub-G1 phase at 0.5 x IC50 to 2 x IC50 after 72 hrs by propidium iodide staining-based FACS flow cytometric analysis", "type": "functional", "outline": "as §2"}, "HCT-116": {"tested_on": "HCT-116", "experiment": "Cytotoxicity against human HCT116 cells after 72 hrs by Alamar blue assay", "type": "functional, cell-based", "conditions": "HCT-116, 72 h", "outline": "as §1"}, "[6]": {"experiment": "Cytotoxicity against human H460 cells after 72 hrs by Alamar blue assay", "type": "functional, cell-based", "conditions": "NCI-H460, 72 h", "outline": "as §1"}, "[7]": {"molecular_target": "DNA topoisomerase 2-alpha (Homo sapiens) (UniProt P11388)", "sequence (P11388 whole entry)": "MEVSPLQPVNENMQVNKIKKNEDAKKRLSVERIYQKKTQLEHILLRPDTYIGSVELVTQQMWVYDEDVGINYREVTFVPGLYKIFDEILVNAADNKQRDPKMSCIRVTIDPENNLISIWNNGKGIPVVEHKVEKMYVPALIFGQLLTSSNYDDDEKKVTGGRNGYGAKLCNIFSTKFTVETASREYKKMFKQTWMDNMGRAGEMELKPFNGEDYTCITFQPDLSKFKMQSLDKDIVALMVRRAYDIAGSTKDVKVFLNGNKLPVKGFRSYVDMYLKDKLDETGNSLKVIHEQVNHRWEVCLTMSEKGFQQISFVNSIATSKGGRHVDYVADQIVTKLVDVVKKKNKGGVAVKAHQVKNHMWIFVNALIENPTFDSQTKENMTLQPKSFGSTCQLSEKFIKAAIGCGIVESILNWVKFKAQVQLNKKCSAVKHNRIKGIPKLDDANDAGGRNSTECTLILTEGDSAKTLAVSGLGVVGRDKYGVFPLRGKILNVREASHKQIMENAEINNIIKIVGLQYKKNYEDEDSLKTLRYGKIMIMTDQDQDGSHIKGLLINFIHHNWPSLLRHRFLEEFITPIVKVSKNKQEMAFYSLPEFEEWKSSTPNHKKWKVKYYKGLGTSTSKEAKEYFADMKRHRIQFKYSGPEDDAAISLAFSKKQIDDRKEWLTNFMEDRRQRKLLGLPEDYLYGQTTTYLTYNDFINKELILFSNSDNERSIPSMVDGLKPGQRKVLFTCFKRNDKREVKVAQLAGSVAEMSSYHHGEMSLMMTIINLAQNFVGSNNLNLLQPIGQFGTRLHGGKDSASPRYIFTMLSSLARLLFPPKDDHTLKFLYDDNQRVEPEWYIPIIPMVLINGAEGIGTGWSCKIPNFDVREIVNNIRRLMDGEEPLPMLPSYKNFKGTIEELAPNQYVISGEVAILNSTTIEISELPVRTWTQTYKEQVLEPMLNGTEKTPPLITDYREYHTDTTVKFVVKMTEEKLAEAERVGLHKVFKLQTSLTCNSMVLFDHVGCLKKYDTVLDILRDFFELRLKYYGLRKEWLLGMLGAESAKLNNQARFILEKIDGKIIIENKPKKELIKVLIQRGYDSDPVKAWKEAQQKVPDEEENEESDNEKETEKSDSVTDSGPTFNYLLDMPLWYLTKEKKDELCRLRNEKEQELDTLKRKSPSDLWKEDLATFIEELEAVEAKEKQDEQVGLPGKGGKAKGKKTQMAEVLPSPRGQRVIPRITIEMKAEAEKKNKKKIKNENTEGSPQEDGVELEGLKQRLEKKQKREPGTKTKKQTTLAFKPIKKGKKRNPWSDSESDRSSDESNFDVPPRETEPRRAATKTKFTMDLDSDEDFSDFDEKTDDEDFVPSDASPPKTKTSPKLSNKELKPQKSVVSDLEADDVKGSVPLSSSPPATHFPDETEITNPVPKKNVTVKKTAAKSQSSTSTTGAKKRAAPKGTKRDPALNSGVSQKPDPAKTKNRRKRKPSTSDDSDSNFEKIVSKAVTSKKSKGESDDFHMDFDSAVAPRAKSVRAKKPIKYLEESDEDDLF", "experiment": "Inhibition of DNA topoisomerase 2 (unknown origin)-mediated relaxation of supercoiled pHOT DNA after 30 to 45 mins by agarose gel electrophoresis", "outline": "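Supercoiled pHOT DNA (125 ng) with compound in buffer stated as 0.5 M Tris-HCl pH 8.0, 1.5 M NaCl, 100 mM MgCl2, 5 mM DTT, 300 μg/mL BSA, 20 mM ATP, at 37 °C. Methods state 6 units topo II, figure legend 5 units; 30−45 min, SDS stop. Products run on 1% agarose and stained with ethidium bromide.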"}, "[8]": {"experiment": "Cytotoxicity against human HEL299 cells", "type": "cell-based", "conditions": "HEL 299"}, "[9]": {"experiment": "Cytotoxicity against human MES-SA/Dx5 cells after 72 hrs by Presto Blue assay", "type": "functional, cell-based", "conditions": "MES-SA/Dx5, 72 h", "outline": "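MES-SA and doxorubicin-resistant MES-SA/dx5 cells exposed for 72 h, then PrestoBlue added for 3 h at 37 °C, absorbance read at 570 and 600 nm. IC50 by median-effect analysis of six or seven concentrations; mean ± STDEV of three to six independent experiments.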"}, "Mus musculus": {"tested_on": "Mus musculus", "experiment": "Toxicity in nude mouse xenografted with human A549 cells assessed as body weight loss at 25 mg/kg, iv qd administered 4 days measured for 20 days", "type": "organism-based", "parameters": "dose 25 mg/kg, route intravenous", "conditions": "in vivo, 480 h"}, "[10]": {"experiment": "Cell cycle arrest in human CL141T cells assessed as accumulation at S phase at 0.5 x IC50 after 24 hrs by propidium iodide staining-based FACS flow cytometric analysis", "type": "functional", "outline": "as §2"}, "CCRF-CEM": {"tested_on": "CCRF-CEM", "experiment": "Cytotoxicity against human CCRF-CEM cells after 72 hrs by XTT assay", "type": "functional, cell-based", "outline": "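CCRF-CEM T-ALL cells incubated with compound for 72 h. XTT with phenazine methosulfate then added for 6 h at 37 °C, absorbance read at 450 and 630 nm. IC50 from six or seven concentrations by median-effect analysis; mean ± STDEV, n = 3.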"}, "[11]": {"experiment": "Cell cycle arrest in human CL141T cells assessed as accumulation at G2/M phase at 0.5 x IC50 to 1 x IC50 after 48 to 72 hrs by propidium iodide staining-based FACS flow cytometric analysis", "type": "functional", "outline": "as §2"}, "[12]": {"molecular_target": "T1, DNA topoisomerase 1 (Homo sapiens) (UniProt P11387)", "T1 sequence (whole entry)": "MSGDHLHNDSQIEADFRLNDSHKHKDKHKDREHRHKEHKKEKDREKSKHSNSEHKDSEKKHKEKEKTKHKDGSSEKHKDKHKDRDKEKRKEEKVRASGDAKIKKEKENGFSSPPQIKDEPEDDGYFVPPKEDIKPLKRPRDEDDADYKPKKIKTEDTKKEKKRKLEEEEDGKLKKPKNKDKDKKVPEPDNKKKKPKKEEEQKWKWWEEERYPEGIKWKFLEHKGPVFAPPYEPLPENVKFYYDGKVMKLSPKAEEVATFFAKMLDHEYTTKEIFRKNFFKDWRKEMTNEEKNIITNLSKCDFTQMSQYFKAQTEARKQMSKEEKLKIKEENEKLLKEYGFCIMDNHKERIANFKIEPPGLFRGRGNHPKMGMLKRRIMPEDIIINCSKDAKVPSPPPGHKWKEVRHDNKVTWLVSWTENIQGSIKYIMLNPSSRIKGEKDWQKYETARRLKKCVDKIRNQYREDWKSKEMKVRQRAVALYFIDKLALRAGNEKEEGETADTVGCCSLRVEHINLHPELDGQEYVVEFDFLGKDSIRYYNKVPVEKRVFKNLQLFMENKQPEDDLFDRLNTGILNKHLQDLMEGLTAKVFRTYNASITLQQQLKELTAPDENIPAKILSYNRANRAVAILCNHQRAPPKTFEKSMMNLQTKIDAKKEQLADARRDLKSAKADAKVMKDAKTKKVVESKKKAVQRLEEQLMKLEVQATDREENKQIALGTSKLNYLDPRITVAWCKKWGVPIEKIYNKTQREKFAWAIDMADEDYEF", "experiment": "Inhibition of DNA topoisomerase 1 (unknown origin)-mediated relaxation of supercoiled pHOT DNA at 25 to 200 uM after 30 to 45 mins by agarose gel electrophoresis", "outline": "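Supercoiled pHOT DNA (200 ng) and compound in 10 mM Tris-HCl pH 7.9 with 1 mM EDTA at 37 °C. Reaction started with 1 unit topo I, run 30−45 min, stopped with 10% SDS. Products separated on 1% agarose at 50 V for 90 min and stained with ethidium bromide.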"}, "NCI-H460 [13]": {"tested_on": "NCI-H460", "experiment": "Induction of apoptosis in human H460 cells assessed as increase in cleaved PARP expression at IC50 after 24 to 72 hrs by Western blotting analysis", "type": "functional, cell-based", "outline": "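H460 cells treated at IC50 for 24 and 72 h. Lysate proteins separated by SDS-PAGE and blotted to nitrocellulose, blocked in 5% milk/PBST. Primary antibodies to caspase-3, caspase-7, PARP (full-length and cleaved) and β-actin applied for 1 h at room temperature or overnight at 4 °C; HRP secondary with ECL detection.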"}}, "note": "Calls of active or inactive are those of the source. The calls are words filed in the database; no cut-off is given here.", "data": [{"smiles": "Cc1c(CO)c(CO)c2n1Cc1c(c3ccccc3n1C)C2", "values": [{"measurement": "Ratio IC50", "setting": "MES-SA", "result": 0.52}, {"measurement": "inhibition in vivo at 25 mg/kg", "setting": "A549 [1]", "result": 50, "unit": "%"}, {"measurement": "IC50", "setting": "A549 [2]", "result": 1140, "unit": "nM"}, {"measurement": "Activity", "setting": "NCI-H460 [3]", "result": 15.09, "unit": "%"}, {"measurement": "IC50", "setting": "PC-3", "result": 610, "unit": "nM"}, {"measurement": "Activity", "setting": "[4]", "result": "Active"}, {"measurement": "Activity", "setting": "[5]", "result": "Active"}, {"measurement": "IC50", "setting": "HCT-116", "result": 1000, "unit": "nM"}, {"measurement": "IC50", "setting": "[6]", "result": 380, "unit": "nM"}, {"measurement": "inhibition", "setting": "[7]", "result": "Dose-dependent effect"}, {"measurement": "IC50", "setting": "[8]", "result": 2790, "unit": "nM"}, {"measurement": "IC50", "setting": "[9]", "result": 120, "unit": "nM"}, {"measurement": "Activity", "setting": "Mus musculus", "result": "Toxic"}, {"measurement": "Activity", "setting": "[10]", "result": "Active"}, {"measurement": "IC50", "setting": "CCRF-CEM", "result": 40, "unit": "nM"}, {"measurement": "Activity", "setting": "[11]", "result": "Active"}, {"measurement": "inhibition", "setting": "[12]", "result": "Active"}, {"measurement": "Activity", "setting": "NCI-H460 [13]", "result": "Active"}]}]}
